Results on 3 compounds are retold here after ChEMBL document CHEMBL4346727, “Synthesis and pharmacological evaluation of novel N-Mannich bases derived from 5,5-diphenyl and 5,5-di(propan-2-yl)imidazolidine-2,4-dione core” (Bioorg Med Chem Lett, 2019).

The subject of data set [1] is Mus musculus. The data set is described as follows: Anticonvulsant activity in ip dosed CD1 mouse assessed as time to peak effect on protection against 32 mA current-induced seizure by 6 Hz psychomotor seizure test. It is filed as functional. An outline of the steps: (§1)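 Median effective doses were quantified in the maximal electroshock, subcutaneous pentylenetetrazole and 6 Hz tests after intraperitoneal dosing in mice or oral dosing in rats, at the time of peak effect. ED50 values are reported with ranges in parentheses.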

The subject of data set [2] is Mus musculus. The data set is described as follows: Anticonvulsant activity in ip dosed CD1 mouse assessed as protection against 50 mA current-induced seizure and measured after 4 hrs by maximal electroshock seizure test. Format: functional. To be noted: read-out: MED. An outline of the steps: (§2)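 Mice were screened after intraperitoneal doses of 30, 100 and 300 mg/kg in the maximal electroshock and subcutaneous pentylenetetrazole tests, examined at 0.5 and 4 h. The value recorded is the minimum dose showing activity. No activity up to 300 mg/kg is scored as absent.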
A general note: The maximal electroshock test induces tonic seizures with an electrical stimulus.

Data set [3] concerns Mus musculus. The data set is described as follows: Anticonvulsant activity in ip dosed CD1 mouse assessed as protection against 50 mA current-induced seizure and measured after 0.5 hrs by maximal electroshock seizure test. Particulars: read-out: MED. It is filed as functional. An outline of the steps: as §2
Data set [4] deals with Mus musculus. The data set is described as follows: Anticonvulsant activity in ip dosed CD1 mouse assessed as time to peak effect on protection against 50 mA current-induced seizures. Format: functional. An outline of the steps: as §1
Data set [5] concerns Mus musculus. In words: Anticonvulsant activity in ip dosed CD1 mouse assessed as protection against subcutaneous pentylenetetrazole-induced seizures. It is filed as functional. An outline of the steps: as §1
Data set [6] concerns Rattus norvegicus. The data set is described as follows: Anticonvulsant activity in po dosed Sprague-Dawley rat assessed as time to peak effect on protection against 32 mA current-induced seizure by 6 Hz psychomotor seizure test. Format: functional.
Data set [7] can be described thus: Neurotoxicity in po dosed Sprague-Dawley rat assessed as time to peak effect by rotarod test. It is filed as toxicity, organism-based. To be noted: in vivo.
Data set [8] relates to Rattus norvegicus. The data set is described as follows: Anticonvulsant activity in po dosed Sprague-Dawley rat assessed as time to peak effect on protection against subcutaneous pentylenetetrazole-induced seizures. Format: functional.
Data set [9] in a line: Protection index, ratio of TD50 for neurotoxicity in po dosed Sprague-Dawley rat by rotarod test to ED50 for anticonvulsant activity in po dosed Sprague-Dawley rat by maximal electroshock seizure test. It is filed as toxicity, organism-based. To be noted: in vivo, read-out: Ratio TD50/ED50. In general terms: In the rotarod test animals must keep their balance on a rotating rod.

For data set [10], the system named is Mus musculus. The data set is described as follows: Anticonvulsant activity in ip dosed CD1 mouse assessed as protection against 32 mA current-induced seizure by 6 Hz psychomotor seizure test. Format: functional. An outline of the steps: as §1
Data set [11] relates to Rattus norvegicus. The data set is described as follows: Anticonvulsant activity in po dosed Sprague-Dawley rat assessed as protection against subcutaneous pentylenetetrazole-induced seizures. Format: functional.
Data set [12] concerns Rattus norvegicus. In words: Anticonvulsant activity in po dosed Sprague-Dawley rat assessed as time to peak effect on protection against 150 mA current-induced seizures. Format: functional. In a few lines:
as §1

The nature of data set [13]: Neurotoxicity in ip dosed CD1 mouse and measured after 0.5 hrs by rotarod test. Format: toxicity, organism-based. To be noted: in vivo. An outline of the steps:
(§3)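 Mice dosed intraperitoneally at 30, 100 and 300 mg/kg, then tested on the rotarod at 0.5 h and 4 h. The value recorded is the minimum dose at which neurotoxicity appeared. A dash means no neurotoxicity at the top dose of 300 mg/kg.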

Data set [14] concerns Mus musculus. The data set is described as follows: Anticonvulsant activity in ip dosed CD1 mouse assessed as time to peak effect on protection against subcutaneous pentylenetetrazole-induced seizures. It is filed as functional. In a few lines: as §1
Data set [15] can be described thus: Neurotoxicity in po dosed Sprague-Dawley rat model by rotarod test. It is filed as toxicity, organism-based. To be noted: in vivo. An outline of the steps:
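Rats dosed orally; neurotoxicity scored on the rotarod. Screening used a fixed 30 mg/kg, with animals checked at 0.25, 0.5, 1, 2, 4 and 6 h; the reading is the number of four rats showing neurotoxicity. In quantitative runs, a median toxic dose (TD50, mg/kg) was determined after oral dosing at the time of peak effect.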

Data set [16] in a line: Neurotoxicity in ip dosed CD1 mouse and measured after 4 hrs by rotarod test. Format: toxicity, organism-based. Particulars: in vivo. An outline of the steps: as §3
Data set [17] has as its system Mus musculus. In words: Anticonvulsant activity in CD1 mouse assessed as protection against subcutaneous pentylenetetrazole-induced seizures at 300 mg/kg, ip and measured after 0.5 hrs. Format: functional, organism-based. In a few lines: as §2
Data set [18] relates to Mus musculus. In words: Anticonvulsant activity in CD1 mouse assessed as protection against subcutaneous pentylenetetrazole-induced seizures at 300 mg/kg, ip and measured after 4 hrs. Format: functional, organism-based. In a few lines: as §2
Data set [19] can be described thus: Protection index, ratio of TD50 for neurotoxicity in ip dosed CD1 mouse by rotarod test to ED50 for anticonvulsant activity in ip dosed CD1 mouse by maximal electroshock seizure test. It is filed as toxicity, organism-based. Particulars: in vivo, read-out: Ratio TD50/ED50.
The nature of data set [20]: Neurotoxicity in ip dosed CD1 mouse assessed as time to peak effect by rotarod test. It is filed as toxicity, organism-based. Particulars: in vivo.
The subject of data set [21] is Mus musculus. In words: Anticonvulsant activity in ip dosed CD1 mouse assessed as protection against subcutaneous pentylenetetrazole-induced seizures and measured after 4 hrs. Format: functional. To be noted: CD1, 4 h, read-out: MED. An outline of the steps:
as §2

Data set [22] in a line: Neurotoxicity in CD1 mouse at 100 mg/kg, ip measured after 2 hrs by rotarod test. To be noted: in vivo.
Data set [23] is described as follows: Neurotoxicity in Sprague-Dawley rat at 30 mg/kg, po measured after 4 hr by rotarod test. Format: toxicity, organism-based. Particulars: in vivo. In a few lines:
(§4)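 Rats given one oral dose of 30 mg/kg and tested on the rotarod at 0.25, 0.5, 1, 2, 4 and 6 h.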

Data set [24] is described as follows: Neurotoxicity in CD1 mouse at 300 mg/kg, ip and measured after 0.5 hrs by rotarod test. It is filed as toxicity, organism-based. Particulars: in vivo. An outline of the steps:
as §3

Data set [25] relates to Rattus norvegicus. The data set is described as follows: Anticonvulsant activity in Sprague-Dawley rat assessed as protection against 150 mA current-induced seizure at 30 mg/kg, po measured after 15 mins by maximal electroshock seizure test. It is filed as functional, organism-based. In a few lines: (§5)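 Rats received 30 mg/kg orally and were given maximal electroshock at 0.25, 0.5, 1, 2, 4 and 6 h. Read-out is the number of rats protected out of four.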

For data set [26], the system named is Mus musculus. In words: Anticonvulsant activity in CD1 mouse assessed as protection against 32 mA current-induced seizure at 100 mg/kg, ip measured after 2 hrs by 6 Hz psychomotor seizure test.
Data set [27] concerns Mus musculus. In words: Anticonvulsant activity in CD1 mouse assessed as protection against 32 mA current-induced seizure at 100 mg/kg, ip measured after 15 mins by 6 Hz psychomotor seizure test.
In data set [28] the test system is Rattus norvegicus. In words: Anticonvulsant activity in Sprague-Dawley rat assessed as protection against 150 mA current-induced seizure at 30 mg/kg, po measured after 1 hr by maximal electroshock seizure test. It is filed as functional, organism-based. An outline of the steps: as §5
A short description of data set [29]: Neurotoxicity in CD1 mouse at 100 mg/kg, ip measured after 15 mins by rotarod test. Particulars: in vivo, 0.25 h.
Data set [30] can be described thus: Neurotoxicity in Sprague-Dawley rat at 30 mg/kg, po measured after 1 hr by rotarod test. Format: toxicity, organism-based. To be noted: in vivo. In a few lines: as §4
Data set [31] can be described thus: Neurotoxicity in CD1 mouse at 100 mg/kg, ip measured after 4 hrs by rotarod test. Particulars: in vivo.
Data set [32] has as its system Rattus norvegicus. The data set is described as follows: Anticonvulsant activity in Sprague-Dawley rat assessed as protection against 150 mA current-induced seizure at 30 mg/kg, po measured after 2 hrs by maximal electroshock seizure test. Format: functional, organism-based. In a few lines: as §5
Data set [33] has as its system Rattus norvegicus. The data set is described as follows: Anticonvulsant activity in Sprague-Dawley rat assessed as protection against 150 mA current-induced seizure at 30 mg/kg, po measured after 4 hrs by maximal electroshock seizure test. Format: functional, organism-based. An outline of the steps:
as §5

Data set [34] can be described thus: Neurotoxicity in Sprague-Dawley rat at 30 mg/kg, po measured after 15 mins by rotarod test. It is filed as toxicity, organism-based. To be noted: in vivo, 0.25 h. In a few lines:
as §4

Data set [35] is described as follows: Neurotoxicity in Sprague-Dawley rat at 30 mg/kg, po measured after 30 mins by rotarod test. To be noted: in vivo, 0.5 h. Format: toxicity, organism-based. In a few lines: as §4
Data set [36] concerns Mus musculus. The data set is described as follows: Anticonvulsant activity in CD1 mouse assessed as protection against 32 mA current-induced seizure at 100 mg/kg, ip measured after 30 mins by 6 Hz psychomotor seizure test.
A short description of data set [37]: Neurotoxicity in CD1 mouse at 100 mg/kg, ip measured after 30 mins by rotarod test. To be noted: in vivo, 0.5 h.
Data set [38] can be described thus: Neurotoxicity in CD1 mouse at 100 mg/kg, ip measured after 1 hr by rotarod test. Particulars: in vivo.
Data set [39] is described as follows: Neurotoxicity in Sprague-Dawley rat at 30 mg/kg, po measured after 2 hr by rotarod test. To be noted: in vivo. Format: toxicity, organism-based. An outline of the steps: as §4
A short description of data set [40]: Neurotoxicity in CD1 mouse at 300 mg/kg, ip and measured after 4 hrs hrs by rotarod test. It is filed as toxicity, organism-based. To be noted: in vivo. An outline of the steps: as §3

By ED50 is commonly meant the midpoint of the dose-response relation. What is called TD50 is the dose at which the toxic effect under study appears in half of the subjects.

The structures appear in SMILES notation. The source made the active and inactive calls. Unless noted, no cut-off for these calls is given here.

In the case of `O=C1NC(=O)C(c2ccccc2)(c2ccccc2)N1` [PHENYTOIN], the Time in data set [1], in data set [4], in data set [6], in data set [7], in [8] and in data set [12] was 1 h in each case. Besides, the Time in data set [14] and in [20] was 1 h throughout. For the same compound, the minimal effective dose in data set [2] and in [3] was 30 mg/kg throughout. Besides, the ED50 is greater than 500 mg/kg in data set [5], greater than 60 mg/kg in [10] and greater than 500 mg/kg in data set [11]. For the same compound, the selectivity ratio in [9] is greater than 35.6; in data set [19], 7.27. In data set [13], this compound returned a minimal neurotoxic dose of 100 mg/kg. For the same compound, the TD50 in [15] is greater than 1000 mg/kg. Also, the MTC in data set [16] was 100 mg/kg. The MED entry in [17] is “inactive”. Moreover, the outcome in data set [18] was inactive.
On to `CC(C)C1(C(C)C)NC(=O)N(CN2CCN(c3ccccc3F)CC2)C1=O`, for which the minimal effective dose in data set [2], in data set [3] and in data set [21] was 100 mg/kg throughout. In [13], the minimal neurotoxic dose worked out at 300 mg/kg. Besides, in data set [16], the MTC worked out at 300 mg/kg. Moreover, the MED entry in data set [17] is “inactive”.
Consider `O=C1NC(c2ccccc2)(c2ccccc2)C(=O)N1CN1CCN(c2cccc(C(F)(F)F)c2)CC1`, for which the minimal effective dose was 100 mg/kg in [2] and 300 mg/kg in data set [3]. Besides, the Activity entry in data set [22], in data set [23], in [24], in data set [29], in data set [30] and in [31] was “Non-Toxic” throughout. Besides, the Activity result in [34], in [35], in data set [37], in data set [38], in data set [39] and in data set [40] was “Non-Toxic” throughout. The outcome in data set [25], in data set [27], in [36] and in data set [18] was inactive. Also, the result in data set [26], in [28], in [32] and in data set [33] was Active. Also, in data set [17], the MED result was “inactive”.
